From PubChem BioAssay
Most compounds without a hit are left out; they make up all but 6.8% or so of the library.
HSF1 inh: HSF1 inhibition; 300,000 compounds, 0.77% hits; activity change, negative = inhibition, % at 7.5 µM (by protocol); NIH3T3-HGL HSE-luciferase, MG132-induced, luminescence 8 h; hits give low values;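 active means more than half of replicate wells show activity change below -50%, luminescence cut by over half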;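 further: luciferase reports HSF-1 transcriptional activity via heat shock element; 0% = median of DMSO wells and -100% = zero luminescence signal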
HSF-1 act: increases HSF-1 driven luciferase reporter signal. activation, % at 9 µM. NIH3T3-HGL HSF-1 luciferase reporter, MG132, 8 h; 100% = twice DMSO control signal. 300,000 compounds, 1.7% hits;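 active means mean replicate activation of at least 50% with a set share of replicates each reaching 50%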;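 further: 0% = median of the neutral control wells and 100% = twice that signal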
PHOSPHO1 block: PHOSPHO1 (human) inhibition. Q8TCT1. recombinant PHOSPHO1, absorbance phosphatase assay. 290,000 compounds, 1.1% hits. inhibition, % at 13.3 µM; in the data active means inhibition above about 60%
Target sequence (Q8TCT1 whole entry, looked up): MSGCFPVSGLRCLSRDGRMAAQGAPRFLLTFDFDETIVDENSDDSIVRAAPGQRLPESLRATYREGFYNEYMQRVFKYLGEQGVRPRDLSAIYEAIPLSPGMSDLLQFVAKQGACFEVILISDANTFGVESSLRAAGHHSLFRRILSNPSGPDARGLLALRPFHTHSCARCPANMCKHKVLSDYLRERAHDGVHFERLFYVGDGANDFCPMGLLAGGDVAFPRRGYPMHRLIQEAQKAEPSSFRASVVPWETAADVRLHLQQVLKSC
core dimer inh: blocks dimerization of HCV core protein. 300,000 compounds, 0.33% hits. TR-FRET GST/Flag-core106 dimerization, 1536-well. inhibition, % at 5 µM. AID 1899;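 active means inhibition above the mean of all tested compounds plus 3 SD, set per screening campaign, cut at about 45% in these data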
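Assay system: GST-tagged and Flag-tagged HCV core protein residues 1-106 / Times: compound-protein-antibody incubation 4 h at 22.5 °C / Signal: time-resolved FRET, ex 340 nm, em 617 and 671 nm / Evaluation: % inhibition based on acceptor/donor emission ratio / Benchmarks: wells lacking GST-core106 and wells with excess unlabelled core106 / Repeats: singlicate, one well per compound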
ALR inh: inhibitors of human sulfhydryl oxidase ALR | P55789 | purified ALR, DTT oxidation, H2O2 HRP-luminol luminescence | 290,000 compounds, 3.8% hits | inhibition, % (test concentration not listed);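 active means mean replicate inhibition above about 79%, with every replicate also reaching it, limit read from the data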
AI-2 QS modul: Vibrio harveyi AI-2 quorum sensing modulation | Vibrio harveyi JMH597 AI-2 luminescence/OD600 ratio, 9 h; hits give low values; strain lacks LuxN and CqsS sensors; 0 = neutral-control median | AID 2094 | 300,000 compounds, 0.4% hits | activity change, % at 7.5 µM; in the data active means activity change below about -75%, passing the limit was not always enough;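 further: luminescence divided by OD600 gain over 9 h not by final OD600 alone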
An asterisk follows results filed as active.

For COc1ccc(S(=O)(=O)Cc2ccc(C(=O)NCc3ccccc3OC)o2)cc1 the results were HSF1 inh 6.4, HSF-1 act -10.4, PHOSPHO1 block 22.5, core dimer inh 5.3 and ALR inh -1.1.
Screening S=c1[nH]nc(C2CCCCC2)n1/N=C/c1cccs1 returned HSF1 inh -6.1, HSF-1 act 22.4, PHOSPHO1 block 6.1, core dimer inh 0.4, ALR inh 95.6* and AI-2 QS modul 9.1.
Screening COc1ccc(Nc2c3c(nc4ccccc24)CCC3)c(OC)c1 returned HSF1 inh -11.0, HSF-1 act -14.6, PHOSPHO1 block 32.6, core dimer inh -1.4, ALR inh 98.6* and AI-2 QS modul 33.9.
For Cc1ccc(C(=O)Nn2cnnc2)cc1 the results were HSF1 inh 5.8, HSF-1 act 23.4, PHOSPHO1 block 24.8, core dimer inh 8.4, ALR inh 20.4 and AI-2 QS modul 16.9.
`Cc1ccc(CCNC(=O)C2CCN(S(=O)(=O)c3ccc4c(c3)NC(=O)CO4)CC2)cc1` gave HSF1 inh 34.7, HSF-1 act 68.4*, PHOSPHO1 block 10.0, core dimer inh 2.4, ALR inh -4.3 and AI-2 QS modul 24.1.
Screening CC1CCCC(C)N1C(=O)COc1ccc(C(=O)Nc2ccccc2N2CCOCC2)cc1 (stereo not drawn) returned HSF1 inh 5.5, HSF-1 act -1.2, PHOSPHO1 block 42.4, core dimer inh -0.4, ALR inh 1.0 and AI-2 QS modul 7.6.
NC(=O)c1sc2nc(-c3ccccc3)ccc2c1N was read as HSF1 inh 19.6, HSF-1 act 41.3, PHOSPHO1 block 13.8, core dimer inh -9.4 and ALR inh -3.5.
CC(C)c1ccc(OCC(=O)Nc2cccc(C(=O)Nc3ccccc3C(=O)O)c2)cc1 was read as HSF1 inh -7.3, HSF-1 act 5.1, PHOSPHO1 block 20.6, core dimer inh 16.6, ALR inh 97.6* and AI-2 QS modul 22.7.
Screening Cc1ccc(C)c(N2CCN(C(=O)c3ccc(Cn4c(=S)[nH]c5ccc(N6CCOCC6)cc5c4=O)cc3)CC2)c1 returned HSF1 inh 8.5, HSF-1 act 7.3, PHOSPHO1 block -5.1, core dimer inh 48.2*, ALR inh -75.4 and AI-2 QS modul 16.1.
`O=C(N1CCCCC1)N1CCN(c2ccc(Cl)cc2)CC1` gave HSF1 inh -25.7, HSF-1 act -37.5, PHOSPHO1 block -0.5, core dimer inh -1.4, ALR inh 98.3* and AI-2 QS modul -1.3.
For CN1CCN(CC(=O)Nc2nnc(-c3cccs3)s2)CC1 the results were HSF1 inh -54.1*, HSF-1 act -61.7, PHOSPHO1 block 2.5, core dimer inh 6.5, ALR inh -3.0 and AI-2 QS modul 9.7.
Clc1ccc(Cn2ncc3c(N4CCCCC4)ncnc32)cc1 was read as HSF1 inh 5.5, HSF-1 act 13.8, PHOSPHO1 block -13.5, core dimer inh 0.8, ALR inh -6.3 and AI-2 QS modul 2.0.
Screening COc1ccc(-c2cc(C(F)(F)F)c3c(=O)n(-c4ccccc4)[nH]c3n2)cc1 returned HSF1 inh -1.6, HSF-1 act -1.5, PHOSPHO1 block 8.0, core dimer inh -9.7, ALR inh 99.3* and AI-2 QS modul 4.5.
`CCCOC(=O)Cn1cnc2scc(-c3ccc(OC)cc3)c2c1=O` gave HSF1 inh -6.3, HSF-1 act -19.7, PHOSPHO1 block -2.7, core dimer inh -6.3, ALR inh -4.3 and AI-2 QS modul 34.6.
`Cc1ccc(OCc2nc(-c3ccccn3)no2)cc1` gave HSF1 inh 40.9, HSF-1 act 63.0*, PHOSPHO1 block 2.4, core dimer inh -4.1, ALR inh 7.0 and AI-2 QS modul inconclusive.
For CCN(CC)S(=O)(=O)c1ccc(N2CCOCC2)c(NC(=O)c2c3c(nc4ccccc24)CCC3)c1 the results were HSF1 inh -3.3, HSF-1 act -8.2, PHOSPHO1 block -15.4, core dimer inh 76.6*, ALR inh -2.9 and AI-2 QS modul 23.7.
For CC1(c2ccc(OC(F)F)cc2)NC(=O)N(CC(=O)NCCC2=CCCCC2)C1=O (stereo not drawn) the results were ALR inh -0.9.
